We go through twelve compounds from ChEMBL document CHEMBL1240487, “Discovery of a potent, selective, and orally bioavailable pyridinyl-pyrimidine phthalazine aurora kinase inhibitor” (J Med Chem, 2010).

The structures appear in SMILES notation. Converted amounts (≈) assume the structure as drawn. The source made the active and inactive calls. The rule behind the calls is not given here. Some results are limits rather than exact numbers.

Series [1] concerns the target T1, Aurora kinase A/Targeting protein for Xklp2 (Homo sapiens, UniProt O14965).
T1 sequence (O14965 whole entry): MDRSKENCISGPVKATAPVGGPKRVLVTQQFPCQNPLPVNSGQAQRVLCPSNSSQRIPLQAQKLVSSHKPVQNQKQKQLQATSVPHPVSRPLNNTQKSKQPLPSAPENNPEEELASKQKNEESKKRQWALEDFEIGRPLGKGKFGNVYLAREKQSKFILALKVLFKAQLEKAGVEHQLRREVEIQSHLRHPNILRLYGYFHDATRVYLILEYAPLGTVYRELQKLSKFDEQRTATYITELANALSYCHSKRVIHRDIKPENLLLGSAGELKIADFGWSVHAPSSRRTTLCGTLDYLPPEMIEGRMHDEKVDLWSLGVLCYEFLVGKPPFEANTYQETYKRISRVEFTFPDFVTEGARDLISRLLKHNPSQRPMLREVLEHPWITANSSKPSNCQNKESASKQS
T1 sequence (Q9ULW0 whole entry): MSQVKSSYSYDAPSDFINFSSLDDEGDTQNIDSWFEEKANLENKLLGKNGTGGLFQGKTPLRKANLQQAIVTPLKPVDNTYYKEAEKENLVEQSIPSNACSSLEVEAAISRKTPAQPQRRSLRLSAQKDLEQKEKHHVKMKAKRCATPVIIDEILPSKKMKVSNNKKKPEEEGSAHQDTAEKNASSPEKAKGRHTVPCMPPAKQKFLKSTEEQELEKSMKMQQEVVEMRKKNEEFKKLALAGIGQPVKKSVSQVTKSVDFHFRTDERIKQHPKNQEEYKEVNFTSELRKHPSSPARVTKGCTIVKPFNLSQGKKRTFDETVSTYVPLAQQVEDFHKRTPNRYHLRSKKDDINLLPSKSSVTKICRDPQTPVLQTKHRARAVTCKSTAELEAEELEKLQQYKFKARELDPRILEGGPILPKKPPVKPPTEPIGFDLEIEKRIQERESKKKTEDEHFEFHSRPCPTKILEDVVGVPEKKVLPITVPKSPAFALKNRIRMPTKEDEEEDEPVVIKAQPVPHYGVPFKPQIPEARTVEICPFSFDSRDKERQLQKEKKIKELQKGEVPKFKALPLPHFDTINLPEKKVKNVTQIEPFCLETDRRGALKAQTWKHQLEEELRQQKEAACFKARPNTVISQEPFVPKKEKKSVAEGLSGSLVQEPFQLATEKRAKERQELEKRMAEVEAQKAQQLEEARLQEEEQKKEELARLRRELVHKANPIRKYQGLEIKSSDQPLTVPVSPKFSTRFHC
As to the kind of experiment: Inhibition of Aurora A/TPX2 (1-43) by HTRF assay. The format is protein-complex assay. The method, boiled down: (§1)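 Enzyme inhibition was run with ATP at its Km for each kinase. Values are averages of at least two determinations.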
In general terms: In TR-FRET formats the signal depends on donor and acceptor labels being close together.

Series [2] deals with T2, Aurora kinase B (Homo sapiens, UniProt Q96GD4). As to the kind of experiment: Inhibition of Aurora B by HTRF assay. An outline of the steps: as §1
Series [3] in a line: Aqueous equilibrium solubility of the compound in 0.01N HCL. The format is physicochemical.
The target in series [4] is T2, Aurora kinase B. As to the kind of experiment: Inhibition of aurora B autophosphorylation in human HeLa cells at 1 uM after 3 hrs by Western blotting. (In general: A western blot detects proteins with antibodies after separation by electrophoresis.)
The nature of series [5]: Clearance in Sprague-Dawley rat at 0.5 mg/kg, iv and 2 mg/kg, po. The settings on record: in vivo. The format is ADME, organism-based.
The nature of series [6]: Oral bioavailability in Sprague-Dawley rat at 2 mg/kg. In kind it is ADME, organism-based. The settings on record: in vivo.
The nature of series [7]: Intrinsic clearance in rat liver microsomes at 1 uM after up to 40 mins. The format is ADME, Microsome. A general note: Liver microsomes are vesicles of endoplasmic reticulum, rich in cytochrome P450 enzymes.

T2 sequence (Q96GD4 whole entry): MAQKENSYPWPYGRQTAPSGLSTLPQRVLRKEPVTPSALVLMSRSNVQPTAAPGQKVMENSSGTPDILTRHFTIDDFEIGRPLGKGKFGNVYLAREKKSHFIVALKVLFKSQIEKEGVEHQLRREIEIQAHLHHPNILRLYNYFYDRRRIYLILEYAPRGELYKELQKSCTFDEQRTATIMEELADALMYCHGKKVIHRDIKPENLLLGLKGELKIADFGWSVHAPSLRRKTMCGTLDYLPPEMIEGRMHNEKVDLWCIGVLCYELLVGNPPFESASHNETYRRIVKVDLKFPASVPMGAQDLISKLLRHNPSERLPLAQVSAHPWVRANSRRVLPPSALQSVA

For `CNc1nccc(-c2cccnc2Oc2ccc(Nc3nnc(-c4ccccc4)c4ccccc34)cc2)n1`, the IC50 came out at 149 nM in series [1] and 22 nM in series [2]. Moreover, the thermodynamic solubility in series [3] came out at 159 µg/mL (≈ 320 µM).

Regarding `CCN(CCCOc1ccc2c(Nc3cc(CC(=O)Nc4cccc(F)c4)[nH]n3)ncnc2c1)CCOP(=O)(O)O`, the outcome in series [4] was Active.

Consider `CNc1nccc(-c2cccnc2Oc2ccc(NC(=O)c3ccccc3Nc3ccccc3)c(C)c2)n1`, for which the values for the half-inhibitory concentration (IC50) in series [1] and in series [2] were over 1000 nM and 110 nM, respectively.

In the case of `CNc1nccc(-c2cccnc2Oc2ccc(NC(=O)c3cccc(Oc4ccccc4)c3)cc2C)n1`, the IC50 is 964 nM in series [1] and 251 nM in series [2].

Turning to `CNc1nccc(-c2cccnc2Oc2ccc(NC(=O)c3cc(F)ccc3Nc3ccccc3)cc2)n1`, the clearance in series [5] is 14.5 mL/min/kg. Besides, in series [6], the bioavailability is under 1%. The intrinsic metabolic clearance (microsomal CLint) at 1 µM in series [7] turned out to be 338 µL/min/mg. For the same compound, in series [3], the thermodynamic solubility was 16 µg/mL (≈ 31.6 µM).

Consider `CNc1nccc(-c2cccnc2Oc2ccc(NC(=O)c3ccccc3Cl)cc2C)n1`, for which the half-inhibitory concentration (IC50) in series [1] and in series [2] was over 25000 nM each time.

For `CNc1nccc(-c2cccnc2Oc2ccc(NC(=O)c3ccccc3Nc3ccc(F)cc3)cc2)n1`, in series [5], the clearance is 26.7 mL/min/kg. This compound also came in with a microsomal CLint at 1 µM in series [7] of 467 µL/min/mg. Further, the solubility (thermodynamic) in series [3] came out at 23 µg/mL (≈ 45.4 µM).

Consider `CNc1nccc(-c2cccnc2Oc2ccc(NC(=O)c3ccc(Cl)cc3)cc2C)n1`, for which the values for the IC50 in series [1] and in series [2] were 2340 nM and 335 nM, respectively.

Take `CNc1nccc(-c2cccnc2Oc2ccc(NC(=O)c3cccc(Cl)c3)cc2C)n1`: the IC50 in series [1] worked out at 1550 nM; in series [2] it was 430 nM.

For the compound `CNc1nccc(-c2cccnc2Oc2ccc(NC(=O)c3ccc(Oc4ccccc4)cc3)cc2C)n1`, the IC50 in series [2] came to 542 nM.

Consider `CNc1nccc(-c2cccnc2Oc2ccc(NC(=O)c3ccccc3Oc3ccccc3)cc2C)n1`, for which the IC50 was found to be 1540 nM in series [1] and 56 nM in series [2].

On to `CNc1nccc(-c2cccnc2Oc2ccc(NC(=O)c3ccccc3Nc3ccccc3)cc2C)n1`, for which the IC50 in series [1] was 62 nM; in series [2] it was 17 nM.

One may read the IC50 as the point on the concentration scale where inhibition reaches its midpoint. Read a high IC50 as weaker potency. As usually defined, the solubility (thermodynamic) is solubility found after equilibrating the solid with the medium. The bioavailability is the share of a dose that reaches the circulation, judged against a reference dose that is usually intravenous. Low readings indicate poor availability, high ones good availability. By microsomal CLint is commonly meant the capacity of the preparation to metabolise the compound, expressed as a volume cleared per time. Higher therefore signals rapid turnover.
